Test results from paper PMC12089494 (Nature Communications, 2025).
Values after ≈ are worked out from the molar mass of the structure shown. Where two headings read alike, the source gives them in different places.

Columns and labels:
[1] = Single-pass intestinal perfusion; type: in vivo, Wistar rats
Procedure, shortened: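 Male Wistar germ-free and age-matched SPF rats (6-week-old, 250–300 g), n = 6 per group. Fasted 12 h with free water, anaesthetised with intramuscular ketamine-xylazine (80 mg/kg and 20 mg/kg), kept on a heated surface at 37 ± 1 °C. Intestine perfused single-pass in situ for 2 h, sampled at 15-min intervals, and Peff determined. Perfused and unperfused segments were collected for microbiological detection.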

[2] = cited from earlier work
[3] = SPIP in GF rats mono-colonized with BTWT/BFWT or BTΔSPT/BFΔSPT; type: in vivo, Wistar rats; settings: for Peff plateau: SPIP 30 mg/L NAC
Procedure, shortened: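 Germ-free Wistar rats (6-week-old) fed a fat-free diet (0% kcal fat, 76% carbohydrate, 24% protein) containing only PAA for 12 weeks. Wild-type or SPT-deleted Bacteroides strains, grown anaerobically at 37 °C in BHI with […] cysteine and resuspended in oxygen-free PBS, then given with the diet (10⁸ CFU/μL of PBS per rat, three times weekly) for 8 weeks. In situ single-pass perfusion and Peff determination followed.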

[4] = cited from earlier work; remark: listed apart in the source

Peff plateau ([1]; GF rats, SPIP): 1.446 × 10^–4 cm/s
Peff increase in GF rats than SPF controls ([1]; GF vs SPF rats): two-fold increase
Peff plateau ([3]; GF^BFΔSPT rats): 1.417 × 10^–4 cm/s
Peff increase than GF^BTWT and GF^BFWT littermates ([3]; GF^BTΔSPT and GF^BFΔSPT rats vs wild-type colonized): approximately with the two-fold increase
Peff plateau ([3]; GF^BTΔSPT rats): 1.216 × 10^–4 cm/s
Structure (SMILES): CC(=O)N[C@@H](CS)C(=O)O [NAC, N-Acetylcysteine]
within-study coefficients of variability (CVs) ([2]; different populations): 35-45%
tmax ([2]; oral dose of NAC 400 mg, reduced form): 30 min
Bio-availability, reduced form ([2]; oral dose of NAC 400 mg): 4.0%
Bio-availability, total drug ([2]; oral dose of NAC 400 mg): 9.1%
Cmax of the reduced form ([2]; oral dose of NAC 400 mg): 3470 ng/mL
aqueous solubility [4]: 163.9 mg/mL (≈ 1000 mM)
aqueous solubility ([4]; pH 7.4): 163.9 mg/mL (≈ 1000 mM)
